≈ marks a conversion by molar mass, not a printed value. Calls of active or inactive are those of the source. The calls are words filed in the database; no cut-off is given here.
Key:
[1] = biological target: Metabotropic glutamate receptor 3 (Homo sapiens) (UniProt Q14832); experiment: Agonist activity at mGluR3 assessed as effect on intracellular Ca2+ level up to 30 uM by cell based FLIPR assay; format: functional
How it was run: (§1)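 Each of the seven other mGluR subtypes was tested at concentrations up to 30 µM. Agonist, antagonist and positive allosteric modulator modes were each assessed. Read-out was the change in intracellular Ca2+ on FLIPR.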

[2] = biological target: Metabotropic glutamate receptor 3 (Homo sapiens) (UniProt Q14832); experiment: Antagonist activity at mGluR3 assessed as effect on intracellular Ca2+ level up to 30 uM by cell based FLIPR assay; format: functional; how it was run: as §1
[3] = biological target: Metabotropic glutamate receptor 3 (Homo sapiens) (UniProt Q14832); experiment: Positive allosteric modulation of mGluR3 assessed as effect on intracellular Ca2+ level up to 30 uM by cell based FLIPR assay; format: functional; how it was run: as §1
[4] = biological target: T1, Metabotropic glutamate receptor 5 (Homo sapiens, UniProt P41594); experiment: Negative allosteric modulation of human recombinant mGluR5 expressed in HEK293 cells expressing GLAST assessed as inhibition of DHPG-induced intracellular Ca2+ level after 30 mins by FLIPR assay
[5] = biological target: Metabotropic glutamate receptor 8 (Homo sapiens) (UniProt O00222); experiment: Antagonist activity at mGluR8 assessed as effect on intracellular Ca2+ level up to 30 uM by cell based FLIPR assay; format: functional; how it was run: as §1
[6] = biological target: Metabotropic glutamate receptor 8 (Homo sapiens) (UniProt O00222); experiment: Agonist activity at mGluR8 assessed as effect on intracellular Ca2+ level up to 30 uM by cell based FLIPR assay; format: functional; how it was run: as §1
[7] = biological target: Metabotropic glutamate receptor 6 (Homo sapiens) (UniProt O15303); experiment: Antagonist activity at mGluR6 assessed as effect on intracellular Ca2+ level up to 30 uM by cell based FLIPR assay; format: functional; how it was run: as §1
[8] = biological target: Metabotropic glutamate receptor 6 (Homo sapiens) (UniProt O15303); experiment: Positive allosteric modulation of mGluR6 assessed as effect on intracellular Ca2+ level up to 30 uM by cell based FLIPR assay; format: functional; how it was run: as §1
[9] = Tmax in Sprague-Dawley rat at 3 umol/kg, po; format: ADME, organism-based; conditions: in vivo
How it was run: (§2)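 Male rats (n = 3) received a single oral dose of 3 µmol/kg. Vehicle was Polyvidon K30 1.7 mg/ml, sodium lauryl sulphate 0.34 mg/ml and glycerin 25.0 mg/ml in water. Plasma levels were measured by liquid–liquid extraction and reversed-phase LC-MS/MS (APCI or ESI).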

[10] = biological target: T1, Metabotropic glutamate receptor 5; experiment: Negative allosteric modulation of human recombinant mGluR5 expressed in HEK293 cells expressing GLAST assessed as inhibition of glutamate-stimulated IP accumulation incubated for 10 mins prior to glutamate challenge measured 30 mins post glutamate challenge by scintillation counter in presence of [3H]myo-inositol; format: functional, cell-based
[11] = Cmax in Sprague-Dawley rat at 3 umol/kg, po; format: ADME, organism-based; design: dose 3 umol/kg, route oral; conditions: in vivo; how it was run: as §2
[12] = Clearance in Sprague-Dawley rat at 3 umol/kg, iv; format: ADME, organism-based; conditions: in vivo
How it was run: (§3)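 Male rats (n = 3) received a single intravenous dose of 3 µmol/kg. Vehicle was 40% w/w dimethylacetamide/40% w/w PEG 400/20% w/w water. Plasma drug was measured after liquid–liquid extraction by reversed-phase LC with APCI or ESI tandem MS.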

[13] = biological target: Metabotropic glutamate receptor 2 (Homo sapiens) (UniProt Q14416); experiment: Agonist activity at mGluR2 assessed as effect on intracellular Ca2+ level up to 30 uM by cell based FLIPR assay; format: functional; how it was run: as §1
[14] = biological target: Metabotropic glutamate receptor 1 (Homo sapiens) (UniProt Q13255); experiment: Agonist activity at mGluR1 assessed as effect on intracellular Ca2+ level up to 30 uM by cell based FLIPR assay; format: functional; how it was run: as §1
[15] = biological target: Metabotropic glutamate receptor 7 (Homo sapiens) (UniProt Q14831); experiment: Positive allosteric modulation of mGluR7 assessed as effect on intracellular Ca2+ level up to 30 uM by cell based FLIPR assay; format: functional; how it was run: as §1
[16] = Terminal half life in Sprague-Dawley rat at 3 umol/kg, iv; format: ADME, organism-based; conditions: in vivo, read-out: beta t1/2 (converted); how it was run: as §3
[17] = biological target: Metabotropic glutamate receptor 5 (Rattus norvegicus) (UniProt P31424); experiment: (§4) Negative allosteric modulation of rat recombinant mGluR5 expressed in HEK293 cells expressing GLAST assessed as inhibition of DHPG-induced intracellular Ca2+ level after 30 mins by FLIPR assay; format: functional, cell-based
How it was run: (§5)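 Human or rat mGluR5 expressed recombinantly in HEK293 cells that constitutively express the glutamate/aspartate transporter (mGluR5-GHEK). Intracellular Ca2+ rise evoked by DHPG was read on FLIPR. Potency was taken from test-compound inhibition of that response. Mean of 3 separate experiments.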

[18] = biological target: Metabotropic glutamate receptor 5 (Rattus norvegicus, UniProt P31424); experiment: as §4; format: functional, cell-based; how it was run: as §5
[19] = biological target: T1, Metabotropic glutamate receptor 5; experiment: Negative allosteric modulation of human recombinant mGluR5 expressed in HEK293 cells expressing GLAST assessed as inhibition of DHPG-induced intracellular Ca2+ level after 30 mins by FLIPR assay
[20] = biological target: Metabotropic glutamate receptor 4 (Homo sapiens) (UniProt Q14833); experiment: Antagonist activity at mGluR4 assessed as effect on intracellular Ca2+ level up to 30 uM by cell based FLIPR assay; format: functional; how it was run: as §1
[21] = Equilibrium solubility of the compound […]; format: physicochemical
How it was run: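 Solubility was measured by a dried-DMSO rapid-throughput method.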

[22] = biological target: T1, Metabotropic glutamate receptor 5; experiment: Negative allosteric modulation of human recombinant mGluR5 expressed in HEK293 cells expressing GLAST assessed as inhibition of ATP-induced intracellular Ca2+ level at 10 uM after 30 mins by FLIPR assay; format: functional, cell-based
How it was run: (§6)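 FLIPR intracellular Ca2+ readout in background GHEK cells (HEK293 with glutamate/aspartate transporter, lacking mGluR5), stimulated with 10 µM ATP; test compound at 10 µM to check off-target inhibition.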

[23] = Volume of distribution at steady state in Sprague-Dawley rat at 3 umol/kg, iv; format: ADME, organism-based; conditions: in vivo, read-out: Vdss; how it was run: as §3
[24] = biological target: Metabotropic glutamate receptor 5 (Rattus norvegicus) (UniProt P31424); experiment: Negative allosteric modulation of rat recombinant mGluR5 expressed in HEK293 cells expressing GLAST assessed as inhibition of ATP-induced intracellular Ca2+ level at 10 uM after 30 mins by FLIPR assay; format: functional, cell-based; how it was run: as §6
[25] = biological target: Metabotropic glutamate receptor 2 (Homo sapiens) (UniProt Q14416); experiment: Positive allosteric modulation of mGluR2 assessed as effect on intracellular Ca2+ level up to 30 uM by cell based FLIPR assay; format: functional; how it was run: as §1
[26] = biological target: T1, Metabotropic glutamate receptor 5; experiment: Negative allosteric modulation of human recombinant mGluR5 expressed in HEK293 cells expressing GLAST assessed as inhibition of DHPG-induced intracellular Ca2+ level at 0.001 to 3 uM after 30 mins by FLIPR assay; format: functional, cell-based
[27] = Intrinsic clearance in rat liver microsomes; format: ADME, Microsome; conditions: read-out: CLH
How it was run: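 Intrinsic clearance was determined in human or rat microsomes and expressed per min per mg protein.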

[28] = Oral bioavailability in Sprague-Dawley rat at 3 umol/kg; format: ADME, organism-based; conditions: in vivo; how it was run: as §2
[29] = Plasma protein binding in Sprague-Dawley rat after 6 hrs by equilibrium dialysis method; format: ADME, cell-free; conditions: read-out: PPB (converted)
[30] = biological target: T1, Metabotropic glutamate receptor 5; experiment: Noncompetitive inhibition of human mGluR5 expressed in HEK cells assessed as inhibition of DHPG-induced intracellular Ca2+ level at 10 to 300 nM after 30 mins by FLIPR assay; format: functional, cell-based; conditions: HEK293
How it was run: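 Human mGluR5-GHEK cells on FLIPR: DHPG concentration–response curves run at increasing modulator concentrations, intracellular Ca2+ read-out; shifts in DHPG potency and maximal response evaluated for non-competitive interaction.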

Metabotropic glutamate receptor 3 (Homo sapiens), sequence (Q14832 23-879 limits assumed): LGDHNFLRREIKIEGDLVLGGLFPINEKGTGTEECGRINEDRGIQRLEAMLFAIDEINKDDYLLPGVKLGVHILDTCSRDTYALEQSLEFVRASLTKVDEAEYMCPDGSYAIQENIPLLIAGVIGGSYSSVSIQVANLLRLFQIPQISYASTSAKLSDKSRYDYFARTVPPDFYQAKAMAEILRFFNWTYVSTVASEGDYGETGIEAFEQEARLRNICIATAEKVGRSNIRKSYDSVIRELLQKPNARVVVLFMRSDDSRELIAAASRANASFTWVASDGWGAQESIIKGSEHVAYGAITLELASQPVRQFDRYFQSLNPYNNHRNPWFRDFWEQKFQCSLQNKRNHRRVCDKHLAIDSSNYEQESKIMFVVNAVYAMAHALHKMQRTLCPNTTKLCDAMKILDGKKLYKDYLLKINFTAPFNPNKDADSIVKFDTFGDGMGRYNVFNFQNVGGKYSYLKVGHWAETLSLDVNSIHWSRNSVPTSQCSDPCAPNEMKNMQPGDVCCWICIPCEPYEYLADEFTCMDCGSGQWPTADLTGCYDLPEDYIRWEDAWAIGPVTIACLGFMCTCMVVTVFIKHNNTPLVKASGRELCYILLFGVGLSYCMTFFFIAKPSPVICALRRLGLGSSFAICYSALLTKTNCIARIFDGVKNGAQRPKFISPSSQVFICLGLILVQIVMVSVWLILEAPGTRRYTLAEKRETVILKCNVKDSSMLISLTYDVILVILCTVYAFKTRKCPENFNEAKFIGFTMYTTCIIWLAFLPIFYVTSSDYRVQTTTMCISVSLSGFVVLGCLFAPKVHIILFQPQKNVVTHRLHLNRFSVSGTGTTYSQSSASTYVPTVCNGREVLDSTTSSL
Metabotropic glutamate receptor 2 (Homo sapiens), sequence (Q14416 19-872 limits assumed): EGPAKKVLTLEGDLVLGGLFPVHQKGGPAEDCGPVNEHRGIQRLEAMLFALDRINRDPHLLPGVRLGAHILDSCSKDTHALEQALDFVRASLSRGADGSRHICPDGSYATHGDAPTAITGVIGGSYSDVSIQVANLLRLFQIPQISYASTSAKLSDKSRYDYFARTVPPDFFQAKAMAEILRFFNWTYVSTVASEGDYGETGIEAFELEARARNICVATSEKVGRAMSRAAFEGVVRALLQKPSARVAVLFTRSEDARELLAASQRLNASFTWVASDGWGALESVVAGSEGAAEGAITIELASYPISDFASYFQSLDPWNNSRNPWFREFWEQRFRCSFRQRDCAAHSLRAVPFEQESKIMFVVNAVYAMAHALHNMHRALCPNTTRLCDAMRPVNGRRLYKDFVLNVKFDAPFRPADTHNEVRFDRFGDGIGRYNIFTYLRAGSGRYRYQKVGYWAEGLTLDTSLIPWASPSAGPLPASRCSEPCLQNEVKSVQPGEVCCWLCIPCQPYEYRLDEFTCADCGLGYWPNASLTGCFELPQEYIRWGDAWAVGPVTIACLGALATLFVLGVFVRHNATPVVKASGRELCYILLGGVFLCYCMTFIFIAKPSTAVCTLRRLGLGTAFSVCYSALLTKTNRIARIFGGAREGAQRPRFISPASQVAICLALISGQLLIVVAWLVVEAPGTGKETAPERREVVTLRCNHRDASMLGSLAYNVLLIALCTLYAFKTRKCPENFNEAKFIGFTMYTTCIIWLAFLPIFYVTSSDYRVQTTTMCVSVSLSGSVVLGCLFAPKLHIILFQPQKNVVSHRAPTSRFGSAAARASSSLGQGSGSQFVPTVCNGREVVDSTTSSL
Metabotropic glutamate receptor 5 (Rattus norvegicus), sequence (P31424 21-1203 limits assumed): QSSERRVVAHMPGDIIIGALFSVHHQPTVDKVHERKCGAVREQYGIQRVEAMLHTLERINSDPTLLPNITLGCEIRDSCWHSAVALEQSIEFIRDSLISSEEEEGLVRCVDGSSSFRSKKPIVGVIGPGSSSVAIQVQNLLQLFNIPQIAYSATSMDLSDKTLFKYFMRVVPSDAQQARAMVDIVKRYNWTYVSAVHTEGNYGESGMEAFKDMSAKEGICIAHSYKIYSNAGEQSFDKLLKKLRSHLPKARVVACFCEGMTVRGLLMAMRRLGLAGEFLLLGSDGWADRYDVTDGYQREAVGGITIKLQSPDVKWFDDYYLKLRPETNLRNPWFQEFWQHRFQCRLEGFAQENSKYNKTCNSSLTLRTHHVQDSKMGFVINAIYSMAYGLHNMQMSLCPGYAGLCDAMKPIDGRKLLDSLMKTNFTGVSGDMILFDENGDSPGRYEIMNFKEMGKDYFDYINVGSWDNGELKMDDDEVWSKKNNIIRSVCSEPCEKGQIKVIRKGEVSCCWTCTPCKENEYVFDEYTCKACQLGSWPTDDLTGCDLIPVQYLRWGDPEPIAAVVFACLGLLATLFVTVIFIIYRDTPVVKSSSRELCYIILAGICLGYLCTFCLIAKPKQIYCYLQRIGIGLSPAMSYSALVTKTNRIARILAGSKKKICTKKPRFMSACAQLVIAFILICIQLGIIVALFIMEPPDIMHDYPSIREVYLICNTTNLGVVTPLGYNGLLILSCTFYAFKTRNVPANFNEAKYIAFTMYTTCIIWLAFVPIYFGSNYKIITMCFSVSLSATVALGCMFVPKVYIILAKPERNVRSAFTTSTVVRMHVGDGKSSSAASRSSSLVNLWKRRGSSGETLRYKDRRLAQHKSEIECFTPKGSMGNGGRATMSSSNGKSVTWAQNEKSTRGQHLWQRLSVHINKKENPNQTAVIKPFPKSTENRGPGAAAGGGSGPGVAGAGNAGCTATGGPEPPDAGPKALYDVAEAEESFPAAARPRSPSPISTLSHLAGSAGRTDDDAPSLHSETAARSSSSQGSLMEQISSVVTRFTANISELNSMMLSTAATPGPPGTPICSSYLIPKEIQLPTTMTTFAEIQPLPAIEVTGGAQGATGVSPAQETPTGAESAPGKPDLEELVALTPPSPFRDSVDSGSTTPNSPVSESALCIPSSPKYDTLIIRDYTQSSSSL
Metabotropic glutamate receptor 6 (Homo sapiens), sequence (O15303 whole entry): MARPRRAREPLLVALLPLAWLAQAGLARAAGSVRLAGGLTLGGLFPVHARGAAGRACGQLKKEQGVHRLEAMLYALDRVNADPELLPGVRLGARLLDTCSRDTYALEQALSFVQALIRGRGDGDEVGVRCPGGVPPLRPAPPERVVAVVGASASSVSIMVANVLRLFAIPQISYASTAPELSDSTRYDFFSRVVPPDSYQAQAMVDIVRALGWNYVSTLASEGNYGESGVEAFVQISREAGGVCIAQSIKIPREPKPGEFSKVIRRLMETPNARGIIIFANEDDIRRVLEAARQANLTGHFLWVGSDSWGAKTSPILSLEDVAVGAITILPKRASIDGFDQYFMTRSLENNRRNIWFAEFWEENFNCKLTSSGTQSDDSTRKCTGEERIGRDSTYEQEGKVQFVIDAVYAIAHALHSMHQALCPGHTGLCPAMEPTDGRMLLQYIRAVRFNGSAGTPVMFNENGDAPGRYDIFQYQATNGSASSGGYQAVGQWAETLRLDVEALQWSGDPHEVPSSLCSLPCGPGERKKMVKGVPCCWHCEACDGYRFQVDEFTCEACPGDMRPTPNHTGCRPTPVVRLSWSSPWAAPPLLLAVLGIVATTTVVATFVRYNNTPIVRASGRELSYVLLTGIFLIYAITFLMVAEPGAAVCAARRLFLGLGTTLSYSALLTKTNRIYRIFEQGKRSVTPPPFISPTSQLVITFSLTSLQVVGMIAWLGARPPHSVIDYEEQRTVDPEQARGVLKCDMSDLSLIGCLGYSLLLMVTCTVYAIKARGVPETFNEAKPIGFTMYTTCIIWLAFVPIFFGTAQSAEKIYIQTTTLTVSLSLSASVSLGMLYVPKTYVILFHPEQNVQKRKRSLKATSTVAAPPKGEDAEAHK
Metabotropic glutamate receptor 8 (Homo sapiens), sequence (O00222 whole entry): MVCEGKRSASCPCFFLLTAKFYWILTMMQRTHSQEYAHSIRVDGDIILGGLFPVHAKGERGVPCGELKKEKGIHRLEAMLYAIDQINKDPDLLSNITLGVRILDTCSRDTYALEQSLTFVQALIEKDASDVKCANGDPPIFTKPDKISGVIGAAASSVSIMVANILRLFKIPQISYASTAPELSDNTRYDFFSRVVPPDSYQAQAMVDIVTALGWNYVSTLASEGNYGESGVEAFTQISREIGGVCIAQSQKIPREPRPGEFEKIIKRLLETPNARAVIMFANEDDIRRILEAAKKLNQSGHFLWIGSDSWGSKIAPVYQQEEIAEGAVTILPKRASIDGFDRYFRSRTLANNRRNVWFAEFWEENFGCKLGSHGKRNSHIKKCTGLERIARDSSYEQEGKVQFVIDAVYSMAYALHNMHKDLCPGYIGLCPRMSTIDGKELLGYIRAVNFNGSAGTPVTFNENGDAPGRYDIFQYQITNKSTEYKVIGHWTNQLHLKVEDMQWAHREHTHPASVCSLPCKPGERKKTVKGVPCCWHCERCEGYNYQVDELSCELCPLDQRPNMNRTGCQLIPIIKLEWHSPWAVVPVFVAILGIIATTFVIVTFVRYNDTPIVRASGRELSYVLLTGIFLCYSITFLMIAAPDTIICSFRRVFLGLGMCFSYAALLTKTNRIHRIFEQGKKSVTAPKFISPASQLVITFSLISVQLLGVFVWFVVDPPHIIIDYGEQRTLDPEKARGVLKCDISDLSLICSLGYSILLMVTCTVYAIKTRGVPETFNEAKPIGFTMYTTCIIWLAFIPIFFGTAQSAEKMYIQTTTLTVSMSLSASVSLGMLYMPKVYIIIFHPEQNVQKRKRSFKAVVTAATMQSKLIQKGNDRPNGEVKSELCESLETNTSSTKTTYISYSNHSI

Row | SMILES | Activity [1] [%] | inhibition [2] [%] | Activity [3] [%] | inhibition [4] | inhibition [5] [%] | Activity [6] [%] | inhibition [7] [%] | Activity [8] [%] | Tmax [9] [h] | IC50 [10] [µM] | inhibition [10] | Cmax [11] [µM] | clearance [12] [L/h/kg] | Activity [13] [%] | Activity [14] [%] | Activity [15] [%] | half-life [16] [h] | inhibition [17] | IC50 [18] [µM] | IC50 [19] [µM] | also measured
1 | N#Cc1cc(F)cc(-c2nc(-c3ccc(F)cn3)no2)c1 | < 50 | < 50 | < 50 | Dose-dependent effect | < 50 | < 50 | < 50 | < 50 | 4 | 0.026 | Dose-dependent effect | 0.46 | 0.31 | < 50 | < 50 | < 50 | 2.5 | Dose-dependent effect | 0.0026 | 0.0076 | inhibition [20]: < 50%; solubility [21]: 4.2 µM (≈ 1.19 µg/mL); inhibition [22]: inactive; Vd [23]: 1.6 L/kg; inhibition [24]: inactive; Activity [25]: < 50%; inhibition [26]: 100%; microsomal CLint [27]: 10 µL/min/mg; bioavailability [28]: 56%; fraction unbound at 6 h [29]: 0.2; inhibition [30]: Active
2 | N#Cc1ccc(-c2noc(-c3cc(F)cc(C#N)c3)n2)nc1 | < 50 | < 50 | < 50 | Dose-dependent effect | < 50 | < 50 | < 50 | < 50 | 3 | 0.051 | Dose-dependent effect | 0.5 | 0.24 | < 50 | < 50 | < 50 | 5.6 | Dose-dependent effect | 0.0032 | 0.0134 | inhibition [20]: < 50%; solubility [21]: 16.1 µM (≈ 4.69 µg/mL); inhibition [22]: inactive; Vd [23]: 2 L/kg; inhibition [24]: inactive; Activity [25]: < 50%; inhibition [26]: 100%; microsomal CLint [27]: 6 µL/min/mg; bioavailability [28]: 46%; fraction unbound at 6 h [29]: 0.23; inhibition [30]: Active
